This is a sample that favours compounds with a hit; in the whole collection about 4.1% have one here.
APP 5'UTR act – APP 5'UTR luciferase reporter activation; 190,000 compounds, 1% hits; activation, % at 2 µM; AID 1276; SH-SY5Y APP 5'UTR luciferase reporter, luminescence; zero percent = DMSO vehicle wells;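 active = activation above a set limit, based on mean plus 3 SD of controls, cut at about 140% in these data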
FLuc inh counter – Photinus pyralis luciferase inhibition counter-screen. ATPLite firefly luciferase biochemical luminescence, 10 min. 200,000 compounds, 1.5% hits. P08659. inhibition, % at 10 µM;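 active = inhibition above about 50% when tested at 10 µM, limit read from the data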
Target sequence (P08659 whole entry, looked up): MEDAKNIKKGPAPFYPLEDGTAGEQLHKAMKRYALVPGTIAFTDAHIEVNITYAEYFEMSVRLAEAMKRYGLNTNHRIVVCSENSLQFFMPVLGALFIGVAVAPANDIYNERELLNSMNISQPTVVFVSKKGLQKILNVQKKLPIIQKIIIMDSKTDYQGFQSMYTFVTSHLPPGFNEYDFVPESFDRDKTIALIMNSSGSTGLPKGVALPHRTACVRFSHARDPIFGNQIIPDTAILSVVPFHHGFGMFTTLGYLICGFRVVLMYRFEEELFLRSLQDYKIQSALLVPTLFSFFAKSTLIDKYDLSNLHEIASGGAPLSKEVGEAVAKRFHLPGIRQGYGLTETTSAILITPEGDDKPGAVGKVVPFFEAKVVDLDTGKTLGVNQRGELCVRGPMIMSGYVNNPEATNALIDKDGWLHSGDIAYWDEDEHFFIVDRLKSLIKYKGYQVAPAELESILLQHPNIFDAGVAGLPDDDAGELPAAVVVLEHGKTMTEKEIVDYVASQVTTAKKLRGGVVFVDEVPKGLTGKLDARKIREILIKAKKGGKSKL
STAT1 act – STAT1 signaling activation; NIH 3T3 STAT1-luciferase reporter, IFN-gamma, luminescence; 100% = IFN-gamma alone, no compound; activation (% of control), % at 5.5 µM; 200,000 compounds, 2.6% hits; AID 932;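 active = activation above the screen-wide mean activation plus 3 SD, cut at about 130% in these data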;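 note: raw ratio to IFN-gamma control signal so 100% means no change and 0% no light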
NF-kB expr up – NF-kB expression increase, human neuronal cells | 190,000 compounds, 1.6% hits | fold change at 12.5 µM | NF-kB reporter expression; active compounds read high; in the data active = fold change above about 3.3
FLuc stim CS – affects firefly luciferase, flagging false hits in luciferase stimulation screens | P08659 | activation factor at 10 µM | ATPlite luciferase biochemical, luminescence, 10 min; 0 = ATP-free wells, 1 = DMSO control | 200,000 tested, under 10 active;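 active = luciferase activation factor, scaled between plate controls, of at least 2 with compound at 10 µM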
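assay system = Luciferase/luciferin detection reagent, cell-free biochemical luciferase assay | also added = ATP substrate | times = 10 min post-reagent at room temperature | measured by = luminescence from luciferase reaction | measure = luciferase activation, seen as luminescence increase over controls | benchmarks = low control with PBS replacing ATP, high control enzyme plus ATP without compound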
STAT1 act conf – confirmation of STAT1 signaling activators | 1,200 compounds, 97% hits | shares compounds with STAT1 act | NIH 3T3 STAT1-luciferase reporter, IFN-gamma potentiation, luminescence; 100% = IFN-gamma EC80 alone, no compound | activation (% of control), % at 5.7 µM;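 active = activation above a set limit carried over from the earlier primary STAT1 screen, cut at about 140% in these data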;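 note: simple ratio to median IFN-gamma plus DMSO wells so 0% means no light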
NFkB act – counter-screen for STAT1 activators: NF-kappaB activation; shares compounds with STAT1 act; HEK293T NF-kB luciferase reporter, TNF-alpha stimulated, luminescence; 100% = TNF-alpha with vehicle only; activation (% of control), % at 5.7 µM; 1,200 compounds, 43% hits; AID 1306;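 active = activation above the mean of solvent-only control wells plus 3 SD, set per campaign, cut at about 130% in these data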;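 note: TNF-alpha given at a submaximal dose yielding about 80% of full reporter signal; values are well signal over median control so 100% means no change and 0% no light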
STAT3 act STAT1c – human STAT3 activation in STAT1 activator counter-screen; shares compounds with STAT1 act; U3A cells STAT3-luciferase reporter, IL-6, luminescence; cells lack STAT1; 100 = IL-6 alone, no compound effect; activation (% of control), % at 5.7 µM; 1,200 compounds, 46% hits; AID 1316;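 active = activation above the solvent-only control well mean plus 3 SD, set per plate batch, cut at about 110% in these data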;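 note: 0% = no luminescence and 100% = median IL-6 plus DMSO wells; higher means more STAT3 reporter activation so hits are non-selective activators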
* marks the source's active call; other numbers are inactive results; · = no result shown.

SMILES | APP 5'UTR act | FLuc inh counter | STAT1 act | NF-kB expr up | FLuc stim CS | STAT1 act conf | NFkB act | STAT3 act STAT1c
Cc1ccc(S(=O)(=O)Nc2ccc(-c3nc4cc(NS(=O)(=O)c5ccc(C)cc5)ccc4o3)cc2)cc1 | -1 | -4 | 106 | 0.67 | 1 | · | · | ·
CC(C)Oc1ccc2c(=O)c(-c3ccccc3)coc2c1 | 163* | 61* | 156* | 9.5* | 0.4 | 219* | 122 | 90
CCC1OC23CCCCC2C(C#N)(C(=N)O3)C1(C#N)C#N (stereo unspecified) | 10 | -3 | 94 | 1 | 1 | · | · | ·
Nc1ccc(C23CC4CC(CC(CO)(C4)C2)C3)cc1 | 10 | 2 | 104 | 0.68 | 1 | · | · | ·
Cc1ccc(/C=C/C(=O)O)cc1S(=O)(=O)N(CCO)CCO | 2 | 2 | 94 | 1.2 | 1 | · | · | ·
CCc1ccc(/C=N/NC(=O)c2c[nH]c3ccccc23)s1 | 122 | 24 | 154* | 2.1 | 0.8 | 189* | 126 | 115*
Fc1cccc(NCc2cn3ccccc3n2)c1 | 110 | 8 | 169* | 4.2* | 0.9 | 194* | 130 | 113*
Cc1ccc(COc2ccc(/C=N/O)cc2)cc1 | 89 | 33 | 176* | 6.3* | 0.7 | 203* | 136* | 129*
Cc1ccc(-c2cnc(-c3ccncc3)o2)cc1 | 67 | 48 | 153* | 2.4 | 0.5 | 154* | 120 | 94
CC(=O)Nc1cccc(/C(C)=N/Nc2nc3ccccc3s2)c1 | 160* | 5 | 198* | 1.1 | 0.9 | 200* | 139* | 122*
CCOC(=O)CNC(=O)c1ccc2[nH]c3ccccc3c2c1 | 14 | 5 | 110 | 1 | 1 | · | · | ·
COc1cc(C)c(S(=O)(=O)Nc2ccccc2F)cc1C | -1 | -3 | 102 | 1 | 1 | · | · | ·
CCOC(=O)c1c(C)[nH]c(N=Nc2cccc(OC)c2)c1C | 253* | 33 | 198* | 1.2 | 0.7 | 235* | 144* | 103
COc1cc(NC(=S)N2CCN(CCO)CC2)c(OC)cc1Cl | 3 | -3 | 101 | 1.2 | 1 | · | · | ·
CCOC(=O)C1(Cc2ccccc2Cl)CCN(C(=O)CN2CCOC2=O)CC1 | 69 | -4 | 160* | · | 1 | 172* | 142* | 117*
O=C(CSc1nc2ccccc2c(=O)n1NC(=O)c1ccccc1)c1ccccc1 | 95 | 10 | 151* | 2 | 0.9 | 159* | 125 | 125*
Cc1ccc(/C(N)=N/OC(=O)c2ccc3c(c2)OCO3)cc1 | 142* | 78* | 156* | 5* | 0.2 | 186* | 136* | 105
N#Cc1ccsc1NC(=O)COC(=O)c1ccc(NC(N)=O)cc1 | 128 | 6 | 166* | 1.1 | 0.9 | 199* | 137* | 141*
CC(=O)N1N=C(c2ccc(C)cc2)OC1c1ccc(C(C)C)cc1 (stereo unspecified) | 116 | 0 | 166* | 4.3* | 1 | 217* | 146* | 146*
CCCc1nn(C)c(C(=O)Nc2ccccc2)c1Cl | 156* | 22 | 170* | 0.6 | 0.8 | 199* | 132 | 105
CC(=O)OCC(=O)Nc1ccc(N=Nc2ccccc2)cc1 | 110 | 9 | 162* | 4.9* | 0.9 | 190* | 135* | 114*
Cc1nc2c(-c3ccccc3)c(C)nn2c(N)c1-c1ccccc1 | 199* | 68* | 159* | 2.2 | 0.3 | 206* | 141* | 110
N/C(=N\OC(=O)c1ccc(Cl)c([N+](=O)[O-])c1)c1ccccn1 | 25 | 26 | 99 | 1.8 | 0.7 | · | · | ·
CC(C)C(NS(=O)(=O)c1cc(C(=O)O)ccc1Cl)C(=O)O (stereo unspecified) | 0 | -1 | 103 | 1.2 | 1 | · | · | ·
O=C(Nc1ccc(N=Nc2ccccc2)cc1)c1ccc(Cl)cc1Cl | -5 | -5 | 107 | 0.77 | 1.1 | · | · | ·
SMILES | APP 5'UTR act | FLuc inh counter | STAT1 act | NF-kB expr up | FLuc stim CS | STAT1 act conf | NFkB act | STAT3 act STAT1c
CCc1nc(SC)[nH]c(=O)c1C | 2 | -6 | 95 | 1 | 1.1 | · | · | ·
C=C(C)CSc1nncn1/N=C/c1ccc(OC)cc1 | 33 | 4 | 153* | 2.5 | 1 | 165* | 130 | 128*
CCN(CC)S(=O)(=O)c1ccc2oc(C(=O)NCCCN3CCOCC3)c(C)c2c1 | 2 | -3 | 103 | 0.59 | 1 | · | · | ·
N/C(=N\OC(=O)COc1ccc2ccccc2c1)c1ccccn1 | 58 | 1 | 121 | 2 | 1 | · | · | ·
N#Cc1nc(Cc2cccc3ccccc23)oc1NCCCN1CCOCC1 | 10 | -7 | 98 | 1 | 1.1 | · | · | ·
O=C(CCNc1ccc(F)cc1)c1ccco1 | 19 | 10 | 127 | 1.7 | 0.9 | · | · | ·
CCC(=O)Nc1cccc(NC(=S)NC(=O)c2cc3ccccc3o2)c1 | 153* | 28 | 157* | 0.99 | 0.7 | 235* | 122 | 111*
CCN(CC)CCOC(=O)c1ccc(NC(=O)c2cn(-c3ccccc3)nc2-c2cccs2)cc1 | 27 | 17 | 155* | 1.4 | 0.8 | 125 | 120 | 95
O=C(COC(=O)c1ccc[nH]c1=O)c1ccc(Cl)s1 | 8 | 20 | 104 | 1 | 0.8 | · | · | ·
Cn1c(N)c(C(=O)c2cc(-c3ccncc3)nc3ccccc23)c(=O)n(C)c1=O | -6 | 19 | 94 | 1.1 | 0.8 | · | · | ·
Cc1nc2nc(-c3cccs3)cn2nc1C | 69 | 25 | 152* | 1.9 | 0.7 | 165* | 134* | 104
CCc1ccc(CCC(=O)Nc2nnc(CC)s2)o1 | 9 | -2 | 103 | 1 | 1 | · | · | ·
O=[N+]([O-])c1cccnc1N1CCC(c2cc(-c3cccc(C(F)(F)F)c3)n[nH]2)CC1 | 19 | -8 | 80 | 0.75 | 1.1 | · | · | ·
Cc1ccc2[nH]c(-c3cccc(N)c3)cc2c1 | 152* | 16 | 183* | 3.3 | 0.8 | 213* | 146* | 104
Cc1ccc(C(=O)O/N=C(\N)c2ccc(Br)cc2)cc1C | -4 | 9 | 121 | 2 | 0.9 | · | · | ·
COc1ccc(C(C(=O)NC2CCCC2)N(CCN2CCOCC2)C(=O)c2ccc(OC)c(OC)c2)cc1 (stereo unspecified) | -12 | -3 | 99 | 1.1 | 1 | · | · | ·
CC(C)CC(=O)Nc1ccc2c(c1)oc1ccccc12 | 173* | 49 | 152* | 6.1* | 0.5 | 190* | 134* | 106
N/C(=N\OC(=O)CC1CCCCC1)c1ccncc1 | -3 | 25 | 105 | 1.4 | 0.8 | · | · | ·
CC(=O)Nc1ccc2c(c1)C(=O)c1ccccc1C2=O | 186* | 46 | 156* | 3.9* | 0.5 | 203* | 139* | 106

Screening data deposited in PubChem BioAssay by several laboratories.
